Measurements reported in ChEMBL document CHEMBL3867427, “Cytotoxic Guanidine Alkaloids from a French Polynesian Monanchora n. sp. Sponge” (J Nat Prod, 2016).

Legend:
[1] = Antiproliferative activity against human HL60 cells at 1 to 10 uM after 72 hrs by cell titer 96 aqueous one solution based assay relative to control; format: functional, HL-60
[2] = Antiproliferative activity against human HCT116 cells after 72 hrs by cell titer 96 aqueous one solution based assay; format: functional; settings: HCT-116, 72 h
[3] = Cytotoxicity against human KB cells assessed as inhibition of cell proliferation at 1 uM after 72 hrs by cell titer 96 aqueous one solution based assay; format: functional
In short: (§1)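 KB cells in D-MEM with 10% FCS and antibiotics/fungizone under 5% CO2. 600 cells/well treated 24 h after seeding, 1% DMSO final, against DMSO controls. After 72 h, CellTiter 96 AQueous One for 3 h at 37 °C, absorbance 490 nm. Inhibition = [1 − (OD490 treated/OD490 control)] × 100, triplicate; mean ± SE.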

[4] = Antiproliferative activity against human HL60 cells after 72 hrs by cell titer 96 aqueous one solution based assay; format: functional; settings: HL-60, 72 h
[5] = Antiproliferative activity against human MDA435 cells after 72 hrs by cell titer 96 aqueous one solution based assay; format: functional; settings: MDA-MB-435, 72 h
[6] = Antiproliferative activity against human KB cells after 72 hrs by cell titer 96 aqueous one solution based assay; format: functional
In short: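 KB cells (NCI origin) in D-MEM with 10% fetal calf serum, penicillin, streptomycin and fungizone under 5% CO2. 600 cells/well, dosed 24 h after plating from DMSO stocks (1% DMSO final; DMSO-only controls). 72 h exposure, then CellTiter 96 AQueous One for 3 h at 37 °C, A490. IC50 (50% inhibition) from 5 nM–100 μM in separate duplicate experiments.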

[7] = Antiproliferative activity against human HCT116 cells at 1 to 10 uM after 72 hrs by cell titer 96 aqueous one solution based assay relative to control; format: functional, HCT-116
[8] = Antiproliferative activity against human MDA435 cells at 1 to 10 uM after 72 hrs by cell titer 96 aqueous one solution based assay relative to control; format: functional, MDA-MB-435
[9] = Cytotoxicity against human KB cells assessed as inhibition of cell proliferation at 10 uM after 72 hrs by cell titer 96 aqueous one solution based assay; format: functional; in short: as §1
[10] = Antiproliferative activity against mouse B16F10 cells after 72 hrs by neutral red staining based assay; format: functional, cell-based; settings: B16-F10, 72 h
In short: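 Murine B16F10 (ATCC) in DMEM with pyruvate, 10% FBS, 2% glutamine, 1% pen-strep, 37 °C, 5% CO2. 20 000 cells/well dosed 24 h later (1% DMSO final). After 72 h, PBS rinse, neutral red 40 μg/mL for 3 h at 37 °C, destain with acetic acid/EtOH/H2O 1:50:49 for 30 min at RT, A540. IC50 over 10 ng/mL–10 μg/mL, separate duplicates.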

[11] = Antiproliferative activity against mouse B16F10 cells at 1 to 10 uM after 72 hrs by neutral red staining based assay relative to control; format: functional, B16-F10
In short: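 B16F10 cells in supplemented DMEM at 37 °C, 5% CO2, 20 000/well, treated 24 h after plating with 1% DMSO final. After 72 h exposure, neutral red uptake (40 μg/mL, 3 h, 37 °C), acid-ethanol destain, absorbance 540 nm. Inhibition = [1 − (OD540 treated/OD540 control)] × 100 from triplicate experiments.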

[12] = Antiproliferative activity against human MRC5 cells at 1 to 10 uM after 72 hrs by cell titer 96 aqueous one solution based assay relative to control; settings: mrc5, 72 h
[13] = Antiproliferative activity against human MRC5 cells after 72 hrs by cell titer 96 aqueous one solution based assay; settings: MRC5, 72 h

Compound	Activity [1] [%]	IC50 [2] [µM]	inhibition at 1 µM [3] [%]	IC50 [4] [µM]	IC50 [5] [µM]	IC50 [6] [µM]	Activity [7] [%]	Activity [8] [%]	inhibition at 10 µM [9] [%]	IC50 [10] [µM]	Activity [11] [%]	Activity [12] [%]	IC50 [13] [µM]
CCCCCCC[C@@H]1N=C(N)N2CCCC2=C1C(=O)O	100	9.9	61	3.8 to 7.1	9.3 to 11	6.7 to 7.7	100	100	96				
CC[C@H]1C=CCC[C@@]2(C[C@@H]3CC[C@@H]4[C@H](C(=O)OCCCCCCCCCCCCCCCCCC(=O)N(CCCN)CCCC(N)=O)[C@]5(CCC[C@@H](C)O5)NC(=[N+]34)N2)O1			100			0.05 to 0.07			100	0.8 to 0.85	100		
CC[C@H]1C=CCC[C@@]2(C[C@@H]3CC[C@@H]4[C@H](C(=O)OCCCCCCCCCCCCCCCC(=O)O)[C@]5(CCCCO5)NC(=[N+]34)N2)O1			80			0.5 to 0.6			95				
CC[C@H]1C=CCC[C@@]2(C[C@@H]3CC[C@@H]4[C@H](C(=O)OCCCCCCCCCCCCCCCCC(=O)N(CCCN)CC(O)CCN)[C@]5(CCC[C@@H](C)O5)NC(=[N+]34)N2)O1 (stereo not given in full)	100	0.02 to 0.05	96	0.01 to 0.03	0.04 to 0.07	0.005 to 0.02	100	100	100	0.2	100		
CCCCCCCC[C@@H]1N=C(N)N2CCCC2=C1C(=O)OCCCCNC(=N)N	100	3.4 to 4.2	86	8 to 9.1		0.3	100		100			100	3.6 to 4.1
CCCCCCCCC[C@@H]1N=C(N)N2CCCC2=C1C(=O)O			0						72				
CCCCCCCCCc1nc(N)[n+]2c(c1C(=O)OCCCCNC(=N)N)CCC2	100	3.4 to 3.5	89	3.6 to 5.4		0.1	100		98			100	3.4 to 3.9
CCCCCCCCC[C@@H]1N=C(N)N2CCCC2=C1C(=O)OCCCCNC(=N)N			97			0.03			100				
CCCCCCCCCc1cc2[n+](c(N)n1)CCC2	100	0.74 to 0.84	82	1.3	0.32 to 0.86	0.2 to 0.4	100	100	99			100	0.55 to 0.6
CCCCCCC[C@@H]1N=C(N)N2CCCC2=C1C(=O)OCCCCNC(=N)N			80			0.1 to 0.2			100				
CC[C@H]1C=CCC[C@@]2(C[C@@H]3CC[C@@H]4[C@H](C(=O)OCCCCCCCCCCCCCCCC(=O)N(CCCN)CC(O)CCN)[C@]5(CCC[C@@H](C)O5)NC(=[N+]34)N2)O1 (stereo not given in full)	100	0.007	100	0.004 to 0.006	0.009 to 0.015	0.005	100	100	99	0.2	100		
CC[C@H]1C=CCC[C@@]2(C[C@@H]3CC[C@@H]4[C@H](C(=O)OCCCCCCCCCCCCCCCC(=O)O)[C@]5(CCC[C@@H](C)O5)NC(=[N+]34)N2)O1			85			0.5 to 0.6			97				
CC[C@H]1C=CCC[C@@]2(C[C@@H]3CC[C@@H]4C[C@]5(CCC[C@@H](C)O5)NC(=[N+]43)N2)O1			0						84				
CC[C@H]1C=CCC[C@@]2(C[C@@H]3CC[C@@H]4[C@H](C(=O)OCCCCCCCCCCCCCCC(=O)N(CCCN)CC(O)CCN)[C@]5(CCC[C@@H](C)O5)NC(=[N+]34)N2)O1 (stereo not given in full)	100	3.1 to 3.4	89	5 to 5.4		0.3	100		100			100	3.2 to 3.4
